Screens as filed in PubChem.
A selection: hits, their analogues and other compounds. The true share with any hit is near 2.9%.
T cruzi inh: inhibitors of intracellular T. cruzi growth, primary screen, luminescence, NIH3T3 host cells. AID 1885, 2009. T. cruzi beta-gal in NIH3T3, 90 h. inhibition, % (test concentration not listed). 300,000 compounds, 1.4% hits;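 active = mean inhibition across valid replicates above about 55%, limit read from the data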;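 also: signal also drops with host cell toxicity which is not excluded here; higher percent means less beta-gal luminescence so fewer parasites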
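Incubation – ≥90 h infection period, 3 h prior cell attachment · System – NIH/3T3 fibroblasts plus reporter T. cruzi · Doses – compound pinned at 50 nL/well, DMSO · Read-out basis – percent inhibition of parasite-derived β-gal signal · Signal – luminescent β-galactosidase signal after 60 min lysis · Also added – 5000 T. cruzi trypomastigotes/well · Medium – Low-serum DMEM with 2% FBS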
TAG inh: inhibitors of triacylglycerol accumulation, primary screen, cell-based, uHTS, fluorescence, H9c2 | 230,000 compounds, 0.66% hits | AID 651582, 2012 | inhibition, % at 12.5 µM | H9c2 cells, Nile Red lipid (TAG) fluorescence; cells loaded with 200 µM oleic acid;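 active = pattern-corrected inhibition of lipid staining of at least 50% with the nuclear-stain viability signal not falling by more than 50%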
MIN6 prolif: inducers of MIN6 beta-cell proliferation, primary screen, ATP luminescence, uHTS; MIN6 cells proliferation, ATPlite luminescence, 48 h; cells starved in 0.2% serum; 100% = growth in 10% serum; proliferation, % at 10 µM; 330,000 compounds, 0.29% hits; AID 2380, 2010;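 active = compounds whose signal lies at least 3.5 SD above the mean of all wells on their plate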
NR1D1 modulator: modulators of Rev-erb alpha DNA binding, primary screen, biochemical, FITC-DNA, fluorescence polarization, uHTS; Nuclear receptor subfamily 1 group D member 1 (Homo sapiens), P20393; Rev-erbα–FITC-DNA binding, 90 min; activity, % at 10 µM; 370,000 compounds, 0.79% hits; AID 1259318, 2017;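 active = activity above about 14%, limit read from the data; passing the limit was not always enough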
Target sequence (P20393 whole entry, looked up): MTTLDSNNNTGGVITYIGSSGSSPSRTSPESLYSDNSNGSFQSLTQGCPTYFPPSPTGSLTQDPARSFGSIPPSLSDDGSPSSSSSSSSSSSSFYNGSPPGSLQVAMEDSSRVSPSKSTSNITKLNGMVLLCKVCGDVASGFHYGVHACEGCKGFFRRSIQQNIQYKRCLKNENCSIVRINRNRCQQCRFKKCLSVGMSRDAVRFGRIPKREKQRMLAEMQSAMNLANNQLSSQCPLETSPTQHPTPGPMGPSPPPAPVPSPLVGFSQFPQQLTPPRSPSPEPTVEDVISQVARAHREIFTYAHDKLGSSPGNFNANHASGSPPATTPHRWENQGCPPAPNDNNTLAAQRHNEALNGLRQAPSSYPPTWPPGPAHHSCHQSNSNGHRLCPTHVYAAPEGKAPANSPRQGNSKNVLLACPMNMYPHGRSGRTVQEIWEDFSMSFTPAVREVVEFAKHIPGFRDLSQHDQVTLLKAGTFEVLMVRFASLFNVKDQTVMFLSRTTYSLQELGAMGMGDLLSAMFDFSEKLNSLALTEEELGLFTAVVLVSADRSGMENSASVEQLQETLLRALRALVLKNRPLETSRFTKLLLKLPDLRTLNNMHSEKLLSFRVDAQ
iPSC survival up: enhancers of single-cell hiPSC survival, primary screen, ATPlite luminescence; 100% = ROCK inhibitor wells, 0% = DMSO; survival enhancement, % at 20 µM; 360,000 compounds, 0.044% hits; AID 602274, 2012; in the data active = survival enhancement above about 18%;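 also: cells exposed to compounds for 16 hours before the ATP read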
PG9 Ab binder: binders of HIV-1 gp120 antibody PG9, primary screen, biochemical, TR-FRET; AID 624416, 2012; HIV-1 gp120 / PG9 antibody interaction; TR-FRET gp120-PG9 antibody binding; 360,000 compounds, 0.43% hits; inhibition, % at 6.7 µM; in the data active = inhibition above about 8.5%
Numbers stand for hits; – = inactive; · = no result given.

SMILES | T cruzi inh | TAG inh | MIN6 prolif | NR1D1 modulator | iPSC survival up | PG9 Ab binder
CCc1nc2ccccc2n1Cc1ccc(OC)c(OC)c1 | – | – | – | – | – | –
CCOc1ccccc1CN1CCN(CC2=Cc3cc(OC)ccc3OC2)CC1CCO (centres undefined) | 55 | – | – | – | – | –
O=[N+]([O-])c1ccccc1N/N=C/c1c[nH]c2ccccc12 | – | 81.7 | – | – | – | –
O=C(NCC1CCCO1)c1cc2c([nH]c3ccccc32)c(-c2cccc(Br)c2)n1 (centres undefined) | 55 | · | – | – | – | –
COc1cc(CCN2C(=O)c3cccc4cccc(c34)C2=O)c(S(=O)(=O)N2CCCCCC2)cc1OC | 58 | · | – | – | – | –
COc1ccc2nc(NC(=O)C3CCCN(S(=O)(=O)c4c(C)noc4C)C3)sc2c1 (centres undefined) | – | – | – | – | – | –
CN1CCN(C2Cc3ccccc3Sc3cc(C(F)(F)F)ccc32)CC1 (centres undefined) | – | · | – | – | · | –
O=C(CSc1nc2[nH]ncc2c(=O)n1-c1ccc(Cl)c(Cl)c1)NCc1ccccc1Cl | 58 | – | – | – | – | –
COc1ccc(NC(=O)C2C3C=CC(C3)C2C(=O)O)cc1 (centres undefined) | – | – | – | – | – | –
CCC(=O)N1CCN(c2ccc(NC(=O)c3cc4ccccc4o3)cc2Cl)CC1 | – | – | – | – | – | –
O=C(NCc1ccccc1)[C@@H]1C[C@H]1[C@@H](NP(=O)(c1ccccc1)c1ccccc1)c1ccccc1 | – | – | – | – | – | –
CN1C/C(=C/c2ccsc2)C(=O)/C(=C/c2ccsc2)C1 | 56 | · | – | – | – | –
CCc1ccccc1N(C(=O)c1snc(C(N)=O)c1N)C(C(=O)NCC1CCCO1)c1ccc(C)o1 (centres undefined) | – | · | – | – | – | –
C=CS(=O)(=O)c1sc(Cl)c(N2CCOCC2)c1[N+](=O)[O-] | 55 | – | · | – | – | –
O=C(Nc1ccc(Cl)c([N+](=O)[O-])c1)c1ccc(NCCCN2CCOCC2)c([N+](=O)[O-])c1 | 55 | · | – | – | – | –
Cc1ccc2c(c1)S/C(=C/c1ccc[n+](CCO)c1)N2C | 61.2 | – | – | – | – | –
O=C(NCCc1c[nH]c2ccccc12)c1ccc([N+](=O)[O-])cc1 | – | · | – | – | – | –
CCCc1cc(-c2nc(N)ncc2-c2ccc3c(c2)OCCCO3)c(O)cc1OC | 58 | – | – | – | – | –
CC1CCCCN1C(=O)C(=O)c1cn(CC(=O)N2CCCCCC2)c2ccccc12 (centres undefined) | 64 | – | – | – | – | –
O=C(NCCc1ccncc1)Nc1ccc(Cl)c(Cl)c1 | 68 | – | – | – | – | –
Cc1ccc(NC(=O)C(c2ccccc2)C2CCCC2)cc1 (centres undefined) | – | · | · | – | – | –
Cc1noc(C)c1CSc1nc2sc(C)c(C)c2c(=O)n1-c1ccccc1 | 60 | – | – | – | – | –
Cc1nc(N/C(N)=N/S(=O)(=O)c2ccc([N+](=O)[O-])cc2)nc2ccccc12 | 56 | · | – | – | – | –
CCNC(=O)CC1C(=O)N(c2ccc(F)cc2)C(=O)N1CCc1ccc(OC)cc1 (centres undefined) | – | · | – | – | – | –
O=C(/C=C/c1ccccc1Cl)c1ccccc(=O)c1O | 57.9 | · | · | – | – | –
SMILES | T cruzi inh | TAG inh | MIN6 prolif | NR1D1 modulator | iPSC survival up | PG9 Ab binder
C/C(=C\c1cc(C(=O)O)c(C)o1)CO | – | – | – | – | – | –
CCc1ccc2[nH]c(=O)c(C3C(C#N)=C(N)Oc4c3ccc3cccnc43)cc2c1 (centres undefined) | 58.8 | – | – | – | – | –
COc1cc2ccccc2cc1C(=O)Nc1ccc(Cc2ccncc2)cc1 | 61.7 | · | – | – | – | –
CC1=C(C(=O)c2ccccc2)C(c2cn(-c3ccccc3)nc2-c2ccc(Cl)cc2)NC(=S)N1 (centres undefined) | 60 | · | – | – | – | –
O=[N+]([O-])c1ccc2c(OCc3nnc(-c4ccccc4Br)o3)ncnc2c1 | 71.5 | – | – | – | – | –
CCC[C@H](CN[C@@H](CNC)[C@H](C)CC)NCCc1cc(C(F)(F)F)cc(C(F)(F)F)c1 | – | – | – | – | – | –
Cc1ccc(-c2nnc(SCC(=O)Nc3ccc(-c4nc5ccc(C)cc5s4)cc3)n2Cc2ccco2)cc1 | · | · | · | – | · | ·
CN1C=C/C(=C\c2cc[n+](C)c3ccccc23)c2ccccc21 | 56 | – | · | – | – | –
COc1ccc(CNc2oc(COc3ccc(Cl)cc3)nc2C#N)cc1 | 66 | · | – | – | – | –
Cc1cc(=O)n(CCC(=O)O)c2ccccc12 | – | · | – | – | – | –
CCOC(=O)c1cnc2ccc(C)cc2c1Sc1ccccc1C(=O)OC | 61 | – | – | – | – | –
O=[N+]([O-])c1ccc(O)c(/C=N/Nc2nn[nH]n2)c1 | – | – | – | – | – | –
CCOc1ccc(-c2noc(-c3cccnc3)n2)cc1OCC | · | – | – | – | – | –
COC(=O)c1ccc2c(c1)C(C)(C)C(/C=C/c1ccccc1O)=[N+]2C | 74 | · | – | – | – | –
c1ccc(Nc2ccccn2)cc1 | – | – | – | – | – | –
CC(C)CNC1CS(=O)(=O)CC1O (centres undefined) | – | – | – | – | – | –
Cc1nc2cc(NC(=O)C3(C)CCCN(C(C)C)C3)ccc2o1 (centres undefined) | · | – | · | – | – | –
Cc1ccc(Cn2c(-c3nonc3N)nc3ccccc32)cc1 | – | – | – | – | – | –
CC(C)c1ccc(NC(=O)C2CCCCC2C(=O)O)cc1 (centres undefined) | – | · | – | – | – | –
CC(C)(C)NC(=O)CSc1nc2ccc(Nc3nc(N4CCOCC4)nc(N4CCOCC4)n3)cc2s1 | 58 | · | – | – | – | –
COc1c(O)cc2c(c1O)C(=O)CC(c1ccccc1)O2 (centres undefined) | – | · | – | · | · | ·
Cc1ccc2c(N)c(C(=O)N(c3ccccc3)c3ccccc3)sc2n1 | 67 | – | – | – | – | –
CC1CCN(S(=O)(=O)c2ccc(S(=O)(=O)N3CCCC3)cc2)CC1 | – | · | – | – | – | –
OC(CNc1ccccc1)COc1ccc(OCC(O)CNc2ccccc2)cc1 (centres undefined) | 63 | – | – | – | – | –
CC1(C)Oc2ccc3ccc(=O)oc3c2/C(=C/Nc2ccccn2)C1=O | – | · | – | – | – | –
COc1ccccc1CC(=O)Nc1ccc(-c2noc(COc3cccc(C)c3C)n2)cc1 | – | – | – | – | 21 | –
CN1CCN(Cc2cccc(Oc3ccc(Cl)cc3)c2)CC1 | 75 | · | – | – | – | –
